A short description of this data set: Toxicity liver stage against HepG2, at 10uM. It is filed as cell-based. More on the design: test concentration 10 uM, cell line HepG2-A16-CD81EGFP. The note with it: human, HepG2-A16-CD81EGFP cells; read-out: INHIBITION
In a few lines:
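Uninfected HepG2-A16-CD81EGFP cells, 3 × 10^3 per well, 1536-well, plated on prespotted compound at 10 μM final, parasite-free screening media added to match infected plates; puromycin 10 μM positive, DMSO 0.5% negative; run in parallel with 48 h PbLuc assay at 37 °C, 5% CO2; viability by CellTiter-Glo luminescence, normalized to controls.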
For `CC1CCN(C[C@H]2CN3CC[C@H]2C[C@@H]3CNC(=O)Nc2ccsc2)CC1`, the cytotoxicity at 10 µM was 2.95%.
The same measure for `CC(C)C1SCC(=O)Nc2c1cnn2-c1ccc(Cl)cc1` (stereo not given): 47%.
For the compound `CC(C)Nc1nc2c(c(NC3CC3)n1)CN(C(=O)c1ccsc1)CC2`, the cytotoxicity at 10 µM was -27.2%.
The same measure for `Cn1nc(CN2CCCCC2)c2c1CN(C(=O)Nc1cccc(F)c1)C2`: 5.68%; for `CCS(=O)(=O)N1CCc2ncnc(OC)c2CC1`: 6.93%.
The same measure for `OCCCNc1nc(O)c2c(n1)-c1ccccc1CC21CCCCC1`: 11.1%.
In the case of `Cc1[nH]/c(=N\C(=O)c2csc(NC3CC3)n2)sc1C`, the cytotoxicity at 10 µM was determined as 37.4%.
To `CC(Cn1cc(Br)cn1)C(=O)Nc1ccc(Br)cn1` (stereo not given) belongs 73.3%; to `CC(=O)Nc1ncc(S(=O)(=O)Nc2ccc(C)cc2)s1`, 8.6%.
To `Cc1ccc(NC(C)(C)c2nnnn2-c2ccc(Cl)cc2)c(C)c1` belongs 55.4%.
As to `CCc1noc(C2CCCCN2C(=O)c2cc(C)oc2C)n1` (stereo not given), the cytotoxicity at 10 µM amounted to 8.57%.
The same measure for `Cc1ccnn1CCCNC(=O)C1CCN(S(C)(=O)=O)CC1`: 3.63%; for `CCN(CC)C(=O)CN1CCC2(C=Cc3cc(Cl)c(C)cc3O2)CC1`: -3.02%.
To `Cc1cc(Cc2cccc(C(F)(F)F)c2)cc(C2CCCNC2)n1` (stereo not given) belongs -2.34%; to `CCCN(C(=O)c1cccnc1)c1nc2c(s1)CCc1c-2cnn1C`, 5.05%; to `CNc1cccc(C2CCCN(C(=O)Cc3ccccc3)C2)n1` (stereo not given), -6.5%.
The same measure for `CCc1ccc(C(=O)N2CC[C@H](Oc3cccnc3C)[C@@H](O)CC2)cc1`: 8.24%; for `Cc1ccc(Nc2nccc(C3CCCN(CC(=O)N(C)C)C3)n2)nc1` (stereo not given): -2.09%.
With `CC(C)c1nc2n(n1)CC(Nc1ncnc3ccccc13)CC2` (stereo not given), the cytotoxicity at 10 µM was -0.95%.
The same measure for `CC(C)(C)CN(CCC#N)C(=O)c1cccc(CC#N)c1`: 7.05%; for `CC(c1nc(-c2ccccc2)no1)N1CCc2c(ncn2C2CC2)C1` (stereo not given): 7.12%.
For the compound `CN(CCc1ccncc1)CCc1nccs1`, the cytotoxicity at 10 µM is 1.8%.
To `COCC1CCN(c2ccnc3ccsc23)C1` (stereo not given) belongs 6.24%; to `CC(C)(C)n1ncc(NCC(O)c2ccccc2)c(Cl)c1=O` (stereo not given), 46.6%.
The same measure for `NC(=O)c1ccc(N2CCN(Cc3ccc(F)cc3Cl)CC2)nn1`: 62.6%; for `N#Cc1cccn(CCOc2ccc(Cl)cc2)c1=O`: 18.6%; for `CC(C)Cn1ncc(C(=O)NS(=O)(=O)c2ccccc2)c1C1CC1`: 2.35%.
To `CSCc1cc(F)ccc1CNC(=O)N1CCCC(CO)C1` (stereo not given) belongs 10.3%.
For `COc1cc(C)sc1C(=O)NCCC(=O)N(C)c1ccccc1`, the cytotoxicity at 10 µM is -1.41%.
For `CC(C)(C)C(=O)Cn1nc(C2CC2)cc(C(F)(F)F)c1=O`, the cytotoxicity at 10 µM was -8.06%.
As for `CN(c1ccc(CNC(=O)c2c[nH]c(=O)c(Cl)c2)cc1)C1CCCCC1`, the cytotoxicity at 10 µM amounted to 88.9%.
To `Cc1ccc(S(=O)(=O)N2CCN(CCCn3ccnc3)CC2)cc1` belongs -13.5%; to `CC(C)(C)SCC(=O)NCCc1csc(N2CCCC2)n1`, 8.74%.
To `COCc1noc(C2(c3ccc(F)cc3)CCC2)n1` belongs 5.93%; to `Cc1cc(C(=O)NCc2ccccc2CN(C)Cc2ccco2)on1`, 3.57%.
To `Cn1cc(-c2csc(N3CCCCCC3)n2)cn1` belongs 4.22%; to `NC(=O)c1ccc(N2CCCCC2)c(NC(=O)c2cc(Br)ccc2Cl)c1`, 59.6%; to `CC(C)(C)c1nc(CNC2CCCN(c3cccnn3)C2)no1` (stereo not given), 4.93%.
In the case of `Cc1nc(C)c(C)c(N2CCC(NCCOc3ccccc3)CC2)n1`, the cytotoxicity at 10 µM is -1.45%.
To `O=C(c1[nH]nc(C2CC2)c1Cl)N1CCN(S(=O)(=O)c2ccccc2)CC1` belongs 16%; to `COCCN(C)c1ccc(NCc2ccsc2)nc1`, -5.2%.
The same measure for `O=C(C[S+]([O-])Cc1ccc(F)cc1)N1CCc2sccc2C1` (stereo not given): -3.86%; for `CC(C)(C)c1nc(CNc2ccccc2SCCC(N)=O)cs1`: 23.5%.
Take `COc1cc(CNc2nncs2)cc(OC)c1OC`: the cytotoxicity at 10 µM was determined as 18.7%.
For `CN(C)S(=O)(=O)c1ccc(CNc2ccc(Cl)cn2)cc1`, the cytotoxicity at 10 µM worked out at 7.25%.
To `CCCN(CCc1ccccn1)C(=O)Cn1cc(C)cn1` belongs -9.22%.
To `COc1ccccc1C1(CNc2snc(Cl)c2C#N)CCCC1` belongs 31.6%; to `O=C(NC1CCN(CC2CC2)C1)c1ccc(N2CCC(O)CC2)cc1` (stereo not given), -11.8%.
The same measure for `NC(=O)c1nc2c(s1)CCN(C(=O)Nc1cccc(Cl)c1)CC2`: 6.64%; for `CCOCC1CN(C(=O)c2ccco2)Cc2cnn(CC)c21` (stereo not given): -69%; for `CC(C)CC(=O)N1CC(=O)c2sc(Nc3ccc(C#N)cc3)nc2C1`: -0.279%.
For `CNc1cc(C)nc(NC2CCCN(C3Cc4ccccc4C3)C2)n1` (stereo not given), the cytotoxicity at 10 µM was determined as 0.403%.
To `c1ccc(OCc2noc(CN3CCC(N4CCSCC4)CC3)n2)cc1` belongs -6.95%.
`NC1CCCCN(Cc2cc(-c3ccccc3OC(F)(F)F)no2)C1` (stereo not given): the cytotoxicity at 10 µM was -4.52%.
To `CCNc1ncc(C(=O)NC2CCc3ccccc3C2)cn1` (stereo not given) belongs 82.6%; to `CCc1cc(N2CCN(c3ccc(Cl)cn3)CC2)n2nccc2n1`, 23.1%.
To `CC(C)c1ccc(CN2C(=O)C3(CCNCC3)Nc3ccccc32)cc1` belongs -9.81%; to `CC(=O)N1CCc2c(nc(N(C)C)nc2NC(C)Cc2cccs2)C1` (stereo not given), -42.9%; to `COc1cccc(CCC2CCCN(C(=O)c3cnccn3)C2)c1` (stereo not given), 13.7%.
To `CN(C)CCNc1ccc(-c2nc(-c3ccccc3F)no2)cn1` belongs 9.34%; to `Fc1cc(Oc2ccc(C(F)(F)F)cn2)cc(F)c1CN1CCCC1`, 24%.
As to `O=C1N(CC2CC2)CCCC1(O)CN1CCc2[nH]ncc2C1` (stereo not given), the cytotoxicity at 10 µM was -2.2%.
The same measure for `CC(C)c1cc(NC2CCCN(C(=O)c3cccs3)C2)ncn1` (stereo not given): -7.55%; for `CSc1nccc(N2CCC(NCc3ccc4nsnc4c3)CC2)n1`: 28.3%.
The same measure for `Cc1nc(CN(C)C)cc(N2CCCC(COc3ccc(F)cc3)C2)n1` (stereo not given): -7.4%; for `Cc1nonc1CN(C)c1nc(-c2cccnc2)nc2c1CCNC2`: 4.05%.
The same measure for `Cc1nc(C)c(C(=O)N2C[C@@H](C(=O)O)[C@H](C3CC3)C2)s1`: 7.53%.
With `CCNC(=O)[C@@H]1C[C@@H](N)CN1Cc1ccc(Sc2ccc(C)cc2)o1`, the cytotoxicity at 10 µM was -53.4%.
In the case of `COc1cc(N(C)Cc2cccc(-n3cccn3)c2)nc(N)n1`, the cytotoxicity at 10 µM worked out at 49.1%.
To `CCNc1ccnc(N2Cc3cnn(Cc4ccc(F)cc4)c3C2)n1` belongs 10%; to `O=C(c1cc(-c2cn[nH]c2)nc2cc(F)ccc12)N1CCS(=O)(=O)CC1`, 0.141%; to `Cc1cc(C(=O)N2CCOC(c3ccc(Cl)c(Cl)c3)C2)[nH]n1` (stereo not given), 4.55%.
To `Cc1ccccc1N1CCCN(c2ccncn2)CC1` belongs 24.9%; to `Cc1c[nH]c(CN2CCOC(c3ccc(Cl)cc3)C2)c(C)c1=O` (stereo not given), 13.4%.
To `Cc1ccc(Cl)cc1C(=O)N1CCC2(CC1)c1ccccc1[C@@H](N)[C@@H]2O` belongs -13.8%; to `O=C1CC[C@H]2CN(Cc3ccc(Cl)s3)CC[C@H]2N1CCc1c[nH]cn1`, 38.5%.
Regarding `Cc1cc(C)c2nc(CN3CCCC(c4cc[nH]n4)C3)cc(O)c2c1` (stereo not given), the cytotoxicity at 10 µM is -3.97%.
To `CCn1ccnc1CN1CCCC(CO)(Cc2cccc(Cl)c2)C1` (stereo not given) belongs -0.0444%.
As to `CCS(=O)(=O)N1CCC(NC(=O)c2cc3ccccc3cc2O)CC1`, the cytotoxicity at 10 µM is -2.1%.
To `COc1ccccc1N1CCN(C(=O)c2ccnc(N(C)C)c2)CC1` belongs 84.2%; to `Cn1cc(NS(=O)(=O)c2ccc3c(c2)CCCC3)ccc1=O`, 40.7%; to `COC(=O)c1ccc(N2CCN(C(=O)c3cccnc3)C(C)C2)cc1` (stereo not given), 4.54%.
The same measure for `COc1cc(C(=O)Nc2nc(C)no2)cc(Cl)c1OC`: -4.29%.
The same measure for `O=C(NCC(=O)N1CCCc2ccccc21)c1c(O)cc(F)cc1F`: 28.6%.
As for `CC(C)c1n[nH]c(C(=O)Nc2ccncc2)c1Br`, the cytotoxicity at 10 µM amounted to 12.6%.
The same measure for `CN(C)c1ccc(CN(CCCn2ccnc2)Cc2c[nH]cn2)cc1`: -1.34%; for `CC(C)NC(=O)N1CCN(CC2CC2)CC2(CC(=O)N(C)C2)C1` (stereo not given): -1.34%.
To `Cc1cnc(N2CCCC3(CCCN3CC(=O)N(C)C)C2)nc1` (stereo not given) belongs -0.634%; to `Fc1cccc(CN2CCOC3(COCCN(CC4CC4)C3)C2)c1` (stereo not given), -111%; to `c1ccc(OC2COC3(CCN(Cc4ccccn4)CC3)C2)cc1` (stereo not given), -69.2%.
In the case of `COCCN1CCO[C@H]2CN(C(=O)c3cccs3)C[C@H]21`, the cytotoxicity at 10 µM was determined as 2.1%.
The same measure for `O=C1CC2(CCN(Cc3ccco3)C2)CN1c1ccc2c(c1)OCO2` (stereo not given): -75.9%; for `Cc1ccc(CN2Cc3nnn(C)c3C(COCc3ccccc3)C2)s1` (stereo not given): 1.58%.
The same measure for `Cc1cccc(CN2C[C@@H]3OCCN(c4ccnc(N(C)C)n4)[C@@H]3C2)c1`: -94.9%.
To `COc1cccc(-c2ncc(CN3C[C@H]4CC[C@@H](C3)N(C)C4=O)s2)c1` belongs 6.74%.

Source of the values: ChEMBL document CHEMBL4513216, “Probing the Open Global Health Chemical Diversity Library for Multistage-Active Starting Points for Next-Generation Antimalarials” (ACS Infect Dis, 2020).
